Laboratory results from ChEMBL document CHEMBL4138126, “Synthesis, antiproliferative, anti-tubulin activity, and docking study of new 1,2,4-triazoles as potential combretastatin analogues” (Eur J Med Chem, 2017).

Columns and labels:
Assay type in all cases: functional
[1] = system: UO-31; experiment: Growth inhibition of human UO31 cells assessed as cell growth at 10 uM after 48 hrs by sulforhodamine B assay; conditions: UO-31, 48 h, read-out: Activity
Outline: (§1)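 NCI 60-cell-line panel from nine tumour types (leukaemia, lung, colon, CNS, melanoma, ovarian, renal, prostate, breast). Each compound was added at one single concentration, and cultures were incubated for 48 h. Results are reported as percent growth inhibition.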

[2] = system: MCF7; experiment: Growth inhibition of human MCF7 cells assessed as cell growth at 10 uM after 48 hrs by sulforhodamine B assay; conditions: MCF7, 48 h, read-out: Activity
Outline: (§2)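 NCI 60-cell-line panel screen (nine cancer types). Compounds added at single concentration 10^-5 M, cultures incubated 48 h; growth inhibition percentages reported.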

[3] = system: BT-549; experiment: Growth inhibition of human BT549 cells assessed as cell growth at 10 uM after 48 hrs by sulforhodamine B assay; conditions: BT-549, 48 h, read-out: Activity; outline: as §2
[4] = system: SF-295; experiment: Growth inhibition of human SF295 cells assessed as cell growth at 10 uM after 48 hrs by sulforhodamine B assay; conditions: SF-295, 48 h, read-out: Activity; outline: as §2
[5] = system: PC-3; experiment: Growth inhibition of human PC3 cells assessed as cell growth at 10 uM after 48 hrs by sulforhodamine B assay; conditions: PC-3, 48 h, read-out: Activity; outline: as §2
[6] = system: Hs-578T; experiment: Growth inhibition of human Hs 578T cells assessed as cell growth at 10 uM after 48 hrs by sulforhodamine B assay; conditions: read-out: Activity; outline: as §2
[7] = system: MDA-MB-231; experiment: Growth inhibition of human MDA-MB-231 cells assessed as cell growth at 10 uM after 48 hrs by sulforhodamine B assay; conditions: MDA-MB-231, 48 h, read-out: Activity; outline: as §2
[8] = system: SNB-75; experiment: Growth inhibition of human SNB75 cells assessed as cell growth at 10 uM after 48 hrs by sulforhodamine B assay; conditions: SNB-75, 48 h, read-out: Activity; outline: as §1
[9] = system: NCI-H460; experiment: Growth inhibition of human NCI-H460 cells assessed as cell growth at 10 uM after 48 hrs by sulforhodamine B assay; conditions: NCI-H460, 48 h, read-out: Activity; outline: as §2
[10] = system: OVCAR-5; experiment: Growth inhibition of human OVCAR5 cells assessed as cell growth at 10 uM after 48 hrs by sulforhodamine B assay; conditions: OVCAR-5, 48 h, read-out: Activity; outline: as §2
[11] = system: OVCAR-8; experiment: Growth inhibition of human OVCAR8 cells assessed as cell growth at 10 uM after 48 hrs by sulforhodamine B assay; conditions: OVCAR-8, 48 h, read-out: Activity; outline: as §2
[12] = system: MDA-MB-435; experiment: Growth inhibition of human MDA-MB-435 cells assessed as cell growth at 10 uM after 48 hrs by sulforhodamine B assay; conditions: MDA-MB-435, 48 h, read-out: Activity; outline: as §2
[13] = system: OVCAR-4; experiment: Growth inhibition of human OVCAR4 cells assessed as cell growth at 10 uM after 48 hrs by sulforhodamine B assay; conditions: OVCAR-4, 48 h, read-out: Activity; outline: as §2
[14] = system: HL-60(TB); experiment: Growth inhibition of human HL-60(TB) cells assessed as cell growth at 10 uM after 48 hrs by sulforhodamine B assay; conditions: HL-60, 48 h, read-out: Activity
Outline: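 Screened by the NCI in its 60-cell-line panel covering nine cancer types, including leukemia. Compounds were added at a single concentration, and the cultures were incubated for 48 h. Results are reported as percent growth inhibition.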

[15] = system: SK-OV-3; experiment: Growth inhibition of human SKOV3 cells assessed as cell growth at 10 uM after 48 hrs by sulforhodamine B assay; conditions: SK-OV-3, 48 h, read-out: Activity; outline: as §2
[16] = system: A498; experiment: Growth inhibition of human A498 cells assessed as cell growth at 10 uM after 48 hrs by sulforhodamine B assay; conditions: A498, 48 h, read-out: Activity; outline: as §2
[17] = system: SF-539; experiment: Growth inhibition of human SF539 cells assessed as cell growth at 10 uM after 48 hrs by sulforhodamine B assay; conditions: SF-539, 48 h, read-out: Activity; outline: as §2
[18] = system: HCT-116; experiment: Growth inhibition of human HCT116 cells assessed as cell growth at 10 uM after 48 hrs by sulforhodamine B assay; conditions: HCT-116, 48 h, read-out: Activity; outline: as §2
[19] = system: SR; experiment: Growth inhibition of human SR cells assessed as cell growth at 10 uM after 48 hrs by sulforhodamine B assay; conditions: read-out: Activity; outline: as §1
[20] = system: A549; experiment: Growth inhibition of human A549/ATCC cells assessed as cell growth at 10 uM after 48 hrs by sulforhodamine B assay; conditions: A549, 48 h, read-out: Activity; outline: as §2
[21] = system: TK-10; experiment: Growth inhibition of human TK10 cells assessed as cell growth at 10 uM after 48 hrs by sulforhodamine B assay; conditions: TK-10, 48 h, read-out: Activity; outline: as §1
[22] = system: NCI/ADR-RES; experiment: Growth inhibition of human NCI-ADR-RES cells assessed as cell growth at 10 uM after 48 hrs by sulforhodamine B assay; conditions: read-out: Activity; outline: as §2
[23] = system: SK-MEL-2; experiment: Growth inhibition of human SK-MEL-2 cells assessed as cell growth at 10 uM after 48 hrs by sulforhodamine B assay; conditions: SK-MEL-2, 48 h, read-out: Activity; outline: as §2
[24] = system: 786-0; experiment: Growth inhibition of human 786-0 cells assessed as cell growth at 10 uM after 48 hrs by sulforhodamine B assay; conditions: 786-0, 48 h, read-out: Activity; outline: as §2
[25] = system: T47D; experiment: Growth inhibition of human T47D cells assessed as cell growth at 10 uM after 48 hrs by sulforhodamine B assay; conditions: read-out: Activity; outline: as §1
[26] = system: NCI-H522; experiment: Growth inhibition of human NCI-H522 cells assessed as cell growth at 10 uM after 48 hrs by sulforhodamine B assay; conditions: NCI-H522, 48 h, read-out: Activity; outline: as §2
[27] = system: M14; experiment: Growth inhibition of human M14 cells assessed as cell growth at 10 uM after 48 hrs by sulforhodamine B assay; conditions: M14, 48 h, read-out: Activity; outline: as §2
[28] = system: COLO 205; experiment: Growth inhibition of human COLO205 cells assessed as cell growth at 10 uM after 48 hrs by sulforhodamine B assay; conditions: COLO 205, 48 h, read-out: Activity; outline: as §2
[29] = system: SW-620; experiment: Growth inhibition of human SW620 cells assessed as cell growth at 10 uM after 48 hrs by sulforhodamine B assay; conditions: SW-620, 48 h, read-out: Activity; outline: as §1
[30] = system: IGROV-1; experiment: Growth inhibition of human IGROV1 cells assessed as cell growth at 10 uM after 48 hrs by sulforhodamine B assay; conditions: IGROV-1, 48 h, read-out: Activity; outline: as §2
[31] = system: HOP-62; experiment: Growth inhibition of human HOP62 cells assessed as cell growth at 10 uM after 48 hrs by sulforhodamine B assay; conditions: HOP-62, 48 h, read-out: Activity; outline: as §2
[32] = system: NCI-H23; experiment: Growth inhibition of human NCI-H23 cells assessed as cell growth at 10 uM after 48 hrs by sulforhodamine B assay; conditions: NCI-H23, 48 h, read-out: Activity; outline: as §2
[33] = system: HOP-92; experiment: Growth inhibition of human HOP92 cells assessed as cell growth at 10 uM after 48 hrs by sulforhodamine B assay; conditions: HOP-92, 48 h, read-out: Activity; outline: as §2

Compound | growth at 10 µM [1] [%] | growth at 10 µM [2] [%] | growth at 10 µM [3] [%] | growth at 10 µM [4] [%] | growth at 10 µM [5] [%] | growth at 10 µM [6] [%] | growth at 10 µM [7] [%] | growth at 10 µM [8] [%] | growth at 10 µM [9] [%] | growth at 10 µM [10] [%] | growth at 10 µM [11] [%] | growth at 10 µM [12] [%] | growth at 10 µM [13] [%] | growth at 10 µM [14] [%] | growth at 10 µM [15] [%] | growth at 10 µM [16] [%] | growth at 10 µM [17] [%] | growth at 10 µM [18] [%] | growth at 10 µM [19] [%] | growth at 10 µM [20] [%] | further results
COc1cccc(-n2nc(C(=O)Nc3ccccc3)nc2-c2cc(OC)c(OC)c(OC)c2)c1 | 61.6 | 91.6 | 87.4 | 91.9 | 90 | 99.7 | 104 | 55.5 | 107 | 89.5 | 101 | 90.4 | 81.8 | 121 | 102 | 100 | 93.6 | 91.3 | 93.9 | 92.4 | growth at 10 µM [21]: 53.2%; growth at 10 µM [22]: 93.1%; growth at 10 µM [23]: 98%; growth at 10 µM [24]: 79.4%; growth at 10 µM [25]: 62.2%; growth at 10 µM [26]: 65.5%; growth at 10 µM [27]: 102%; growth at 10 µM [28]: 104%; growth at 10 µM [29]: 100%; growth at 10 µM [30]: 93.1%; growth at 10 µM [31]: 83.8%; growth at 10 µM [32]: 111%; growth at 10 µM [33]: 97.9%
CCOc1ccc(-n2nc(C(=O)NCc3ccccc3OC)nc2-c2cc(OC)c(OC)c(OC)c2)cc1 | -2.66 | 22.1 | 33.9 | 34.8 | 24.6 | 55.1 | 17.8 | 30 | 30.5 | 74.2 | 43.7 | 22.1 | 23.4 | 19.1 | 67.1 | 30 | 49.2 | 25.3 | 35.9 | 34.5 | growth at 10 µM [21]: 46.5%; growth at 10 µM [22]: 27.8%; growth at 10 µM [23]: 41.5%; growth at 10 µM [24]: 41.5%; growth at 10 µM [25]: 17%; growth at 10 µM [26]: 35.7%; growth at 10 µM [27]: 42.1%; growth at 10 µM [28]: 30.3%; growth at 10 µM [29]: 58%; growth at 10 µM [30]: 43.7%; growth at 10 µM [31]: 62.2%; growth at 10 µM [32]: 60.8%; growth at 10 µM [33]: 29%
CCOc1ccc(-n2nc(C(=O)NCc3cccc(OC)c3)nc2-c2cc(OC)c(OC)c(OC)c2)cc1 | 44.3 | 84.1 | 92.6 | 90.3 | 78.4 | 93.3 | 76.3 | 53.2 | 102 | 120 | 94.3 | 92.5 | 98.9 | 91 | 85.8 | 98.1 | 88.9 | 96 | 72.5 | 73.2 | growth at 10 µM [21]: 87.8%; growth at 10 µM [22]: 82.5%; growth at 10 µM [23]: 90%; growth at 10 µM [24]: 90.2%; growth at 10 µM [25]: 69.8%; growth at 10 µM [26]: 58.7%; growth at 10 µM [27]: 92.9%; growth at 10 µM [28]: 91.8%; growth at 10 µM [29]: 108%; growth at 10 µM [30]: 80.4%; growth at 10 µM [31]: 72.4%; growth at 10 µM [32]: 94.3%; growth at 10 µM [33]: 95.6%
COc1cccc(-n2nc(C(=O)NCc3ccccc3C)nc2-c2cc(OC)c(OC)c(OC)c2)c1 | 35.9 | 82.1 | 86.2 | 76.1 | 83.2 | 77.6 | 73.5 | 31.7 | 96.4 | 111 | 87.3 | 85.8 | 81.6 | 89 | 87.7 | 95.9 | 87.7 | 85.2 | 65.8 | 69.2 | growth at 10 µM [21]: 73.2%; growth at 10 µM [22]: 63.1%; growth at 10 µM [23]: 78.1%; growth at 10 µM [24]: 76%; growth at 10 µM [25]: 56.4%; growth at 10 µM [26]: 60.8%; growth at 10 µM [27]: 86.7%; growth at 10 µM [28]: 84.3%; growth at 10 µM [29]: 102%; growth at 10 µM [30]: 72%; growth at 10 µM [31]: 71%; growth at 10 µM [32]: 84%; growth at 10 µM [33]: 81.8%
COc1cccc(-n2nc(C(=O)NCc3ccccc3OC)nc2-c2cc(OC)c(OC)c(OC)c2)c1 | 59.1 | 98.7 | 103 | 95.1 | 104 | 99.9 | 93 | 63 | 111 | 113 | 103 | 90.8 | 90.8 | 103 | 96.7 | 104 | 96.5 | 102 | 93.8 | 92.8 | growth at 10 µM [21]: 81%; growth at 10 µM [22]: 77.4%; growth at 10 µM [23]: 77.8%; growth at 10 µM [24]: 94%; growth at 10 µM [25]: 75.8%; growth at 10 µM [26]: 60.5%; growth at 10 µM [27]: 99.8%; growth at 10 µM [28]: 101%; growth at 10 µM [29]: 111%; growth at 10 µM [30]: 88.5%; growth at 10 µM [31]: 85.9%; growth at 10 µM [32]: 90.7%; growth at 10 µM [33]: 108%
